These results are taken from ChEMBL document CHEMBL1129691, “Synthesis and structure-DNA binding relationship analysis of DNA triple-helix specific intercalators” (J Med Chem, 1996).

The subject of data set [1] is Nucleic Acid. Description: Temperature (delta Tm) for DNA duplex denaturation evaluated by thermal melting. The data set is classed as nucleic-acid assay. Summed up:
(§1)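 Thermal melting in PIPES buffer (0.01 M PIPES, 0.001 M EDTA, 0.2 M NaCl, pH 7.0). Duplex poly(dA·dT) and triplex poly(dT·dA·dT) are formed by adding DNA stock to buffer. Compound is added at a molar ratio of 0.3 per nucleic acid base (saturating). ΔTm = Tm(complex) − Tm(free DNA), estimated error ±0.5 °C.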

Data set [2] concerns Nucleic Acid. In words: Temperature (delta Tm) for DNA triplex to duplex and single stranded transitions [Poly(dT.dA.dT) to Poly(dA.dT) and Poly(dT)]. The data set is classed as nucleic-acid assay. In short, it runs like this:
as §1

The nature of data set [3]: PKa value of the side chain terminal amino is determined in 1-cm UV cell titreated with HCl or NaOH. The data set is classed as physicochemical. To be noted: buffer. Summed up: (§2)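 UV-monitored pH titration with HCl or NaOH. Sample is dihydrobromide salt or free base (0.01 mM) in nanopure water with NaCl (4 mM) and EDTA (0.1 mM). UV-vis spectra (220-450 nm) recorded after each addition. pH range spans at least 2 units either side of pKa, at least two points per pH unit. Absorbance at the wavelength of greatest change is normalized and plotted against pH.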

Data set [4] is described as follows: PKa value of the N in quinoline ring is determined in 1-cm UV cell titreated with HCl or NaOH. Conditions: buffer. In kind it is physicochemical. In short, it runs like this:
as §2

For `CNCCN(C)c1cc(-c2ccc3cc(C)ccc3c2)nc2ccccc12`, the values for the ΔTm in data set [1] and in data set [2] were 0.5 °C and 23 °C, respectively.
Take `CN1CCN(c2cc(-c3ccc4c(ccc5ccccc54)c3)nc3ccccc23)CC1`: the ΔTm (in general, the change in melting temperature against a reference sample) in data set [1] is 0.3 °C; in data set [2] it was 18.6 °C.
Take `CN(C)CCNc1cc(-c2ccc3c(c2)Nc2ccccc2S3)nc2ccccc12`: the ΔTm in data set [1] was found to be 2.4 °C; in data set [2], 33.1 °C.
Consider `Cc1ccc2cc(-c3cc(N4CCN(C)CC4)c4ccccc4n3)ccc2c1`, for which the ΔTm in data set [1] came to 0.4 °C; in data set [2], 15.5 °C.
For the compound `CN(C)CCNc1cc(-c2ccccc2)nc2ccccc12`, the results for the ΔTm in data set [1] and in data set [2] were 0.3 °C and 11.9 °C, respectively.
In the same order, the values of `CN(C)CCNc1cc(-c2ccc3c(ccc4ccccc43)c2)nc2ccccc12` are 5.2 °C and 35.3 °C.
The like results for `CN(C)CCNc1cc(-c2cccs2)nc2ccccc12` were, in that order, 0.7 °C and 9.4 °C.
With `CN(C)CCN(C)C(=O)c1cc(-c2ccc3ccccc3c2)nc2ccccc12`, the figures for the ΔTm in data set [1] and in data set [2] were 0 °C and 2.1 °C, respectively.
Take `CN1CCN(c2cc(-c3ccc4ccccc4c3)nc3ccccc23)CC1`: the ΔTm in data set [1] was determined as 0.4 °C; in data set [2] it was 19.1 °C. Moreover, the pKa – broadly, the pH at which an ionisable group is half protonated – in data set [3] was above 8; in data set [4], 5.6.
As for `CN(C)CCN(C)c1cc(-c2cccs2)nc2ccccc12`, the results for the ΔTm in data set [1] and in data set [2] were 0 °C and 3 °C, respectively.
Consider `Cc1ccc2cc(-c3cc(NCCN(C)C)c4ccccc4n3)ccc2c1`, for which the figures for the ΔTm in data set [1] and in data set [2] were 2.2 °C and 32.9 °C, respectively.
Consider `CN1CCN(c2cc(-c3ccccc3)nc3ccccc23)CC1`, for which the ΔTm turned out to be 0 °C in data set [1] and 3.2 °C in data set [2].
In the case of `CN(C)CCSc1cc(-c2ccc3ccccc3c2)nc2ccccc12`, the ΔTm in data set [1] turned out to be 0.2 °C; in data set [2], 18.6 °C. Further, the results for the pKa in data set [3] and in data set [4] were above 8 and 4.4, respectively.
Turning to `CNCCN(C)c1cc(-c2ccc3c(c2)Nc2ccccc2S3)nc2ccccc12`, the ΔTm in data set [1] amounted to 1.5 °C; in data set [2] it was 20.8 °C.
On to `CN(C)CCNc1cc(-c2ccc3ccccc3c2)nc2ccccc12`, for which the ΔTm in data set [1] came to 5.5 °C; in data set [2], 35.6 °C. Also, the pKa in data set [3] is above 8; in data set [4], 7.1.
`CNCCN(C)c1cc(-c2ccc3ccccc3c2)nc2ccccc12`: the ΔTm turned out to be 0.2 °C in data set [1] and 24.1 °C in data set [2]. For the same compound, the pKa in data set [3] is above 8; in data set [4], 6.2.
On to `CN(C)CCNc1cc(-c2cccc3ccccc23)nc2ccccc12`, for which the results for the ΔTm in data set [1] and in data set [2] were 0.1 °C and 1.9 °C, respectively.
As for `Cc1ccc2cc(-c3cc(N(C)CCN(C)C)c4ccccc4n3)ccc2c1`, the ΔTm in data set [1] was 0.4 °C; in data set [2], 19 °C.
